Screens deposited in PubChem BioAssay by several laboratories.
Only some compounds are listed: those with a hit (about 1.3% of all), similar ones and a draw of the others.
TbHK1 inh = blocks Trypanosoma brucei hexokinase 1 activity; recombinant TbHK1, G6PDH-coupled NADH A340; inhibition, % at 10 µM; hit rate 0.11% among 220,000; AID 1430;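 active = inhibition of 50% or more in the single-dose primary screen; inactive = inhibition below 50%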
Diaphorase inh = diaphorase inhibition or chemical oxidation counter-screen. diaphorase resazurin-to-resorufin fluorescence, NADH, 16 min; bacterial (C. kluyveri) enzyme, not human. inhibition, % at 20 µM. hit rate 0.69% among 190,000. AID 1217;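 active = primary screen inhibition at 20 µM above a set limit, cut at about 50% in these data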
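material = Clostridium kluyveri diaphorase enzyme | amount = 0.14 U/mL diaphorase, enzyme working solution | schedule = incubation 16 min, room temperature | detection = fluorescence of resorufin formed from resazurin, Ex 544/Em 590 nm | benchmarks = positive control minus NADH, DMSO neutral control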
G6PDH counter = inhibits Leuconostoc G6PDH, flagging false hits in G6PDH-based assays. Purified L. mesenteroides G6PDH, diaphorase/resazurin coupled fluorescence, 45 min. hit rate 0.12% among 200,000. inhibition, % at 5 µM; in the data active = inhibition above about 50%
PfGluPho inh = PfG6PD (Plasmodium falciparum) enzyme inhibition; PfGluPho enzyme, NADPH resazurin-diaphorase fluorescence; inhibition, % at 20 µM; hit rate 0.78% among 350,000;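 active = inhibition reaching at least a set limit at 20 µM in the primary screen, cut at about 59% in these data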
Diaph act CS = activates diaphorase or chemically reduces, flagging diaphorase assay artifacts; Diaphorase/resazurin coupled assay, resorufin fluorescence, 16 min; stronger effect = higher value; 1 = vehicle wells, 0 = NADH-free wells; activation factor at 20 µM; hit rate 0.005% among 190,000;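 active = diaphorase activity raised at least twofold by the compound at 20 µM; inactive = activation factor below 2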
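Material: Clostridium kluyveri diaphorase, purified enzyme; Quantity: enzyme 0.07 U/mL final; Medium: HEPES pH 7.4 buffer with MgCl2 and Tween 20; Dosing: single compound dose of 20 µM, 1% DMSO final; Schedule: 16 min reaction at room temperature; Measured by: red resorufin fluorescence at 544/590 nm excitation/emission.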
HKDC1 inh = blocks human hexokinase HKDC1 activity; recombinant HKDC1, G6PDH/diaphorase resazurin coupled fluorescence; inhibition, % at 20 µM; hit rate 0.16% among 340,000; AID 493160;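 active = inhibition above about 35% when tested at 20 µM, limit read from the data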
Target sequence (Q2TB90 whole entry, looked up): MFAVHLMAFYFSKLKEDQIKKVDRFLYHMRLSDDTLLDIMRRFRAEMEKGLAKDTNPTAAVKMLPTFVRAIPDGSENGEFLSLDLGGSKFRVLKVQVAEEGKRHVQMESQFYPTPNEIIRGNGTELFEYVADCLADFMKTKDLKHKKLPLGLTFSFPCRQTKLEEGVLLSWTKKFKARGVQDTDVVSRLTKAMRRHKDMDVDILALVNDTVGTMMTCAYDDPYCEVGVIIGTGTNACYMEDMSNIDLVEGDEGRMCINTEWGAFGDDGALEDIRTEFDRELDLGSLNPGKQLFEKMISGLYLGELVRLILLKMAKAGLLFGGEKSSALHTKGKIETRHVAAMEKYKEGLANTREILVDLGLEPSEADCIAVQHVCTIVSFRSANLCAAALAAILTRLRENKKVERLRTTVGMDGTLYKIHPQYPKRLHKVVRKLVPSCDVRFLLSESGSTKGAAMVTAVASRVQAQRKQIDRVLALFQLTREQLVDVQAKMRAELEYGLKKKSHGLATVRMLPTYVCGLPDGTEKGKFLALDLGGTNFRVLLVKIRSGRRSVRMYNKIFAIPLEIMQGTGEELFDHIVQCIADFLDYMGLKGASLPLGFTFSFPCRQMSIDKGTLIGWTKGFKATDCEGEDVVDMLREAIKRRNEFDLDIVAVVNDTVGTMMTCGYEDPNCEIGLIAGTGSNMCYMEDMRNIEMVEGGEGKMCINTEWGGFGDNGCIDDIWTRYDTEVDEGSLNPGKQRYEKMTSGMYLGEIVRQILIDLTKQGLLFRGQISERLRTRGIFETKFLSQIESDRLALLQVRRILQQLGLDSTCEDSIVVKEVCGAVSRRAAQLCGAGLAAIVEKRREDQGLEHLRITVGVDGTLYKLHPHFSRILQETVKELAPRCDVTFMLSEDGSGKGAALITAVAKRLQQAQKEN
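Incubation: 90 min at room temperature in dark / Material: recombinant HKDC1 (HK5) hexokinase enzyme, produced in-house / Quantity: enzyme 5 µg/mL final / Compound: one dose of 20 µM, 1% DMSO / Reagent: glucose and ATP substrates / Buffer or medium: Tris pH 8.0 buffer with MgCl2, Tween-20, BSA, BME / Technique: resorufin fluorescence at 613 nm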
PfGluPho conf = confirmation of Plasmodium falciparum G6PD inhibitors; shares compounds with PfGluPho inh; recombinant PfGluPho, NADPH-diaphorase-resazurin fluorescence; inhibition, % at 20 µM; hit rate 34% among 2,400;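 active = inhibition of at least 50% at 20 µM in any single replicate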
Diaphorase 10uM = counter-screen for P. falciparum G6PD inhibitors: diaphorase inhibitors, oxidizers; shares compounds with PfGluPho inh; diaphorase-coupled resazurin reduction, fluorescence, NADPH 10 uM; inhibition, % at 20 µM; hit rate 39% among 820; AID 504862;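 active = average inhibition reaching 50% or more with the compound at 20 µM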;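 also: resorufin red fluorescence formed as diaphorase reduces resazurin using NADPH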
Diaphorase 30uM = counter-screen for P. falciparum G6PD inhibitors: diaphorase inhibitors, oxidizers; shares compounds with PfGluPho inh; Diaphorase/resazurin coupled assay, resorufin fluorescence, 30 uM NADPH; inhibition, % at 20 µM; hit rate 29% among 820; AID 504863;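 active = inhibition averaging 50% or more, tested at 20 µM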
Of the large screens only hits and unclear results are named; the others gave an inactive call (follow-up assays come after a bar, where shown).

Cc1cccc(N(CC(=O)N/N=C/c2cc([N+](=O)[O-])ccc2Cl)S(C)(=O)=O)c1C	PfGluPho inh 123 | PfGluPho conf 82 | Diaphorase 10uM 79 | Diaphorase 30uM 71
CC(C)Oc1ccc(S(=O)(=O)N2CCOCC2)cc1NC(=O)CSc1nnc(C2CC2)n1C	none (no result: TbHK1 inh, Diaphorase inh, G6PDH counter, Diaph act CS, HKDC1 inh)
CCc1[nH]c(=S)c(C#N)c2c1CCCC2	PfGluPho inh 66 | PfGluPho conf inactive
COc1ncccc1C(=O)N1CCCC(C(=O)Nc2cccc(-c3ccc(F)cc3)c2)C1 (stereo not given)	none (no result: TbHK1 inh, Diaphorase inh, G6PDH counter, Diaph act CS, HKDC1 inh)
CCCn1c(=N)n(CC(=O)c2ccc([N+](=O)[O-])cc2)c2ccccc21	PfGluPho inh 73 | PfGluPho conf inactive
COc1ccc(/C=C(\C#N)C(=O)Nc2cc(S(=O)(=O)N3CCOCC3)ccc2N2CCCC2)cc1	PfGluPho inh 64 | PfGluPho conf inactive
Cc1c(C(=O)Nc2ccc(F)cc2)cn2c(nc3ccccc32)c1C#N	none (no result: Diaphorase inh, G6PDH counter, Diaph act CS)
O=c1c2cc(C(F)(F)F)ccc2sn1-c1ccccc1	PfGluPho inh 128 (no result: TbHK1 inh, Diaphorase inh, G6PDH counter, Diaph act CS, HKDC1 inh) | PfGluPho conf 94 | Diaphorase 10uM inactive | Diaphorase 30uM inactive
Cn1c2nc(=O)n(-c3ccccc3)c(=O)c-2nc2c1CCCC2	PfGluPho inh 81 (no result: TbHK1 inh, Diaphorase inh, G6PDH counter, Diaph act CS, HKDC1 inh) | PfGluPho conf inactive
COc1ccc(N=Cc2sc(O)c3ccccc23)cc1	PfGluPho inh 69 | PfGluPho conf inactive
CN(C)C(=O)CCc1ccc2c3c([nH]c2c1)[C@]1(C)[C@@H](C(=O)N2CCCCC2)C[C@H](CC(=O)NCC24CC5CC(CC(C5)C2)C4)C(=O)N1CC3	none (no result: TbHK1 inh, Diaphorase inh, G6PDH counter, Diaph act CS)
CCCCN(Cc1cc2cc(C)ccc2[nH]c1=O)C(=O)c1ccccn1	none (no result: Diaphorase inh, G6PDH counter, Diaph act CS)
C[n+]1cccc2c(Br)ccc([O-])c21	PfGluPho inh 114 (no result: Diaphorase inh, G6PDH counter, Diaph act CS) | PfGluPho conf inactive
COc1ccc(-n2c(=O)c3c4c(sc3n3c(=S)[nH]nc23)COC(C(C)C)C4)cc1 (stereo not given)	none (no result: Diaphorase inh, G6PDH counter, Diaph act CS)
COc1ccc(NC(=O)C2CCCN(S(=O)(=O)c3ccc4c(c3)CCCN4C(C)=O)C2)cc1Cl (stereo not given)	none (no result: TbHK1 inh, Diaphorase inh, G6PDH counter, Diaph act CS)
c1ccc(-c2cc(N3CCCCC3)ncn2)cc1	none
Nc1[nH]c(=O)[nH]c(=O)c1N=Cc1ccccc1	PfGluPho inh 131.1 (no result: TbHK1 inh, Diaphorase inh, G6PDH counter, Diaph act CS) | PfGluPho conf 97.6 | Diaphorase 10uM inactive | Diaphorase 30uM inactive
Cc1ccc(Oc2ccc(C(F)(F)F)cc2[N+](=O)[O-])c([N+](=O)[O-])n1	none (no result: Diaphorase inh, G6PDH counter, Diaph act CS)
N#Cc1ccc2c(=O)n(-c3ccccc3)sc2c1	PfGluPho inh 123 (no result: TbHK1 inh, Diaphorase inh, G6PDH counter, Diaph act CS, HKDC1 inh) | PfGluPho conf 108 | Diaphorase 10uM inactive | Diaphorase 30uM inactive
CO/N=C/c1ccc(Oc2ccc([N+](=O)[O-])cc2[N+](=O)[O-])c(OC)c1	PfGluPho inh 94 | PfGluPho conf inactive
O=c1[nH]c(NCCO)c(N=Cc2ccccc2)c(=O)[nH]1	PfGluPho inh 67.8 (no result: TbHK1 inh, Diaphorase inh, G6PDH counter, Diaph act CS) | PfGluPho conf 104.2 | Diaphorase 10uM 78.6 | Diaphorase 30uM inactive
CCS(=O)(=O)c1ccc2oc(Nc3ccc(C(C)C)cc3)nc2c1	PfGluPho inh 74.1 | PfGluPho conf inactive
O=C(Nc1ccncc1)c1ccccc1F	none
Oc1ccccc1NCC(O)Cn1ccc2ccccc21 (stereo not given)	PfGluPho inh 66 | PfGluPho conf inactive
OC(CNCc1ccccc1)Cn1ccc2ccccc21 (stereo not given)	none
COc1cc(OC)c(NC(=O)c2cc3ccccc3cc2O)cc1Cl	PfGluPho inh 84.8 (no result: TbHK1 inh, Diaphorase inh, G6PDH counter, Diaph act CS) | PfGluPho conf inactive
COc1ccc(CNC(=O)CNC(=O)c2ccc(Br)o2)cc1OC	none (no result: TbHK1 inh, Diaphorase inh, G6PDH counter, Diaph act CS)
CN(CC(=O)Nc1ccccc1C(F)(F)F)C(=O)CSCc1ccccc1	none (no result: TbHK1 inh, Diaphorase inh, G6PDH counter, Diaph act CS)
CCc1cc(-c2n[nH]c(C)c2-c2ccccc2Cl)c(O)cc1OC	PfGluPho inh 98 (no result: TbHK1 inh, Diaphorase inh, G6PDH counter, Diaph act CS) | PfGluPho conf 51 | Diaphorase 10uM 55 | Diaphorase 30uM inactive
Cc1ccc(S(=O)(=O)N2C[C@H]3[C@H]4C(=O)N(c5ccccc5)C(=O)[C@H]4C[C@H](OC(=O)NCc4ccccc4)[C@@]3(O)C2)cc1	none (no result: TbHK1 inh, Diaphorase inh, G6PDH counter, Diaph act CS, HKDC1 inh)
